Laboratory results published in ChEMBL document CHEMBL1124366, “Synthesis and biological properties of N63-carboxamides of teicoplanin antibiotics. Structure-activity relationships” (J Med Chem, 1989).
Converted amounts (≈) assume the structure as drawn.

How the values were obtained:
[1] = test system: Ac2-L-Lys-D-Ala-D-Ala peptide; assay: Association constant with Ac2-L-Lys-D-Ala-D-Ala
How it was run: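 UV difference spectroscopy at 24 ± 2 °C in 4-cm unthermostated cells. Antibiotic was at 30 μM in 10% MeOH in sodium phosphate buffer, pH 9, and titrated with Ac2-L-Lys-D-Ala-D-Ala. ΔA was monitored at 294 nm. Ka was taken from the slope of a Scatchard plot.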

[2] = test system: Enterococcus faecalis; assay: In vitro minimum inhibitory concentration against Streptococcus faecalis ATCC 7080; assay type: functional
[3] = test system: Streptococcus pyogenes; assay: Subcutaneously administration into mice infected with Streptococcus pyogenes C 203; assay type: functional; settings: sc
How it was run: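 Mice (five per treatment group, five groups) infected intraperitoneally with about 10⁵ cells of Strep. pyogenes C 203, about 100× the LD50. ED50 (mg/kg) was calculated from the percentage of mice surviving at each dose on day 7.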

[4] = test system: Staphylococcus epidermidis; assay: In vitro minimum inhibitory concentration against Staphylococcus epidermis ATCC 12228; assay type: functional
[5] = test system: Streptococcus pneumoniae; assay: In vitro minimum inhibitory concentration against Streptococcus pneumoniae UC41; assay type: functional
[6] = test system: Streptococcus pyogenes; assay: In vitro minimum inhibitory concentration against Streptococcus pyogenes C 203; assay type: functional
[7] = test system: Bacteria; assay: Minimum inhibitory concentration of compound against Gram negative bacteria; assay type: functional
[8] = test system: Staphylococcus aureus; assay: In vitro minimum inhibitory concentration against Staphylococcus aureus Tour; assay type: functional
[9] = test system: Gram-negative bacteria; assay: Minimum inhibitory concentration of compound against Gram negative bacteria
[10] = test system: Escherichia coli; assay: In vitro minimum inhibitory concentration against Escherichia coli SKF 12140; assay type: functional
[11] = test system: Pseudomonas aeruginosa; assay: In vitro minimum inhibitory concentration against Pseudomonas aeruginosa ATCC 10145; assay type: functional
[12] = test system: Proteus vulgaris; assay: In vitro minimum inhibitory concentration against Proteus vulgaris X 19 ATCC 881; assay type: functional
[13] = test system: Staphylococcus haemolyticus; assay: In vitro minimum inhibitory concentration against Staphylococcus hemolyticus 602 cell line; assay type: functional; settings: strain 602

| Compound | Ka [1] [M⁻¹] | MIC [2] [µg/mL] | ED50 [3] [mg/kg] | MIC [4] [µg/mL] | MIC [5] [µg/mL] | MIC [6] [µg/mL] | MIC [7] [µg/mL] | MIC [8] [µg/mL] | MIC [9] [µg/mL] | MIC [10] [µg/mL] | MIC [11] [µg/mL] | MIC [12] [µg/mL] | MIC [13] [µg/mL] |
| --- | --- | --- | --- | --- | --- | --- | --- | --- | --- | --- | --- | --- | --- |
| CC(=O)N[C@@H]1[C@H](O[C@@H]2c3ccc(c(Cl)c3)Oc3cc4cc(c3O)Oc3ccc(cc3Cl)C[C@H]3NC(=O)[C@H](N)c5ccc(O)c(c5)Oc5cc(O)cc(c5)[C@H](NC3=O)C(=O)N[C@H]4C(=O)N[C@H]3C(=O)N[C@@H]2C(=O)N[C@H](C(=O)N2CCSCC2)c2cc(O)cc(O[C@H]4O[C@H](CO)[C@@H](O)[C@@H](O)[C@@H]4O)c2-c2cc3ccc2O)O[C@@H](CO)[C@@H](O)[C@@H]1O | 120000 | 2 (≈ 1.21 µM) | 1.6 | 0.12 (≈ 0.0728 µM) | 0.5 (≈ 0.303 µM) | 0.5 (≈ 0.303 µM) | > 128 | 0.5 (≈ 0.303 µM) | – | – | – | – | – |
| CCCCN(CCCC)CCCNC(=O)[C@H]1NC(=O)[C@H]2NC(=O)[C@H](NC(=O)[C@@H]3NC(=O)[C@H]4NC(=O)[C@@H](Cc5ccc(c(Cl)c5)Oc5cc3cc(c5O)Oc3ccc(cc3Cl)[C@H]2O[C@@H]2O[C@@H](CO)[C@@H](O)[C@H](O)[C@@H]2NC(C)=O)NC(=O)[C@H](N)c2ccc(O)c(c2)Oc2cc(O)cc4c2)c2ccc(O)c(c2)-c2c(O[C@H]3O[C@H](CO)[C@@H](O)[C@@H](O)[C@@H]3O)cc(O)cc21 | – | 0.5 (≈ 0.289 µM) | 0.18 | 0.06 (≈ 0.0346 µM) | 0.5 (≈ 0.289 µM) | 0.12 (≈ 0.0693 µM) | – | 1 (≈ 0.577 µM) | > 128 | – | – | – | – |
| CCN(CC)CCCNC(=O)[C@H]1NC(=O)[C@H]2NC(=O)[C@H](NC(=O)[C@@H]3NC(=O)[C@H]4NC(=O)[C@@H](Cc5ccc(c(Cl)c5)Oc5cc3cc(c5O)Oc3ccc(cc3Cl)[C@H]2O[C@@H]2O[C@@H](CO)[C@@H](O)[C@H](O)[C@@H]2NC(C)=O)NC(=O)[C@H](N)c2ccc(O)c(c2)Oc2cc(O)cc4c2)c2ccc(O)c(c2)-c2c(O[C@H]3O[C@H](CO)[C@@H](O)[C@@H](O)[C@@H]3O)cc(O)cc21 | – | 0.5 (≈ 0.298 µM) | 0.3 | 0.06 (≈ 0.0358 µM) | 0.5 (≈ 0.298 µM) | 0.12 (≈ 0.0716 µM) | – | 0.25 (≈ 0.149 µM) | > 128 | – | – | – | – |
| CC(=O)N[C@@H]1[C@H](O[C@@H]2c3ccc(c(Cl)c3)Oc3cc4cc(c3O)Oc3ccc(cc3Cl)C[C@H]3NC(=O)[C@H](N)c5ccc(O)c(c5)Oc5cc(O)cc(c5)[C@H](NC3=O)C(=O)N[C@H]4C(=O)N[C@H]3C(=O)N[C@@H]2C(=O)N[C@H](C(=O)O)c2cc(O)cc(O[C@H]4O[C@H](CO)[C@@H](O)[C@@H](O)[C@@H]4O)c2-c2cc3ccc2O)O[C@@H](CO)[C@@H](O)[C@@H]1O | – | 0.5 (≈ 0.32 µM) | 2.64 | 0.25 (≈ 0.16 µM) | 0.5 (≈ 0.32 µM) | 0.12 (≈ 0.0767 µM) | > 128 | 0.25 (≈ 0.16 µM) | – | – | – | – | – |
| CN(C)CCCCCCCNC(=O)[C@H]1NC(=O)[C@H]2NC(=O)[C@H](NC(=O)[C@@H]3NC(=O)[C@H]4NC(=O)[C@@H](Cc5ccc(c(Cl)c5)Oc5cc3cc(c5O)Oc3ccc(cc3Cl)[C@H]2O)NC(=O)[C@H](N)c2ccc(O)c(c2)Oc2cc(O)cc4c2)c2ccc(O)c(c2)-c2c(O)cc(O)cc21 | 50000 | 0.12 (≈ 0.0896 µM) | 0.95 | 0.06 (≈ 0.0448 µM) | 0.12 (≈ 0.0896 µM) | 0.06 (≈ 0.0448 µM) | – | 0.06 (≈ 0.0448 µM) | – | 16 (≈ 11.9 µM) | 128 (≈ 95.6 µM) | 128 (≈ 95.6 µM) | 0.12 (≈ 0.0896 µM) |
| CC(=O)N[C@@H]1[C@H](O[C@@H]2c3ccc(c(Cl)c3)Oc3cc4cc(c3O)Oc3ccc(cc3Cl)C[C@H]3NC(=O)[C@H](N)c5ccc(O)c(c5)Oc5cc(O)cc(c5)[C@H](NC3=O)C(=O)N[C@H]4C(=O)N[C@H]3C(=O)N[C@@H]2C(=O)N[C@H](C(=O)N2CCN(C)CC2)c2cc(O)cc(O[C@H]4O[C@H](CO)[C@@H](O)[C@@H](O)[C@@H]4O)c2-c2cc3ccc2O)O[C@@H](CO)[C@@H](O)[C@@H]1O | 100000 | 2 (≈ 1.21 µM) | 0.95 | 0.12 (≈ 0.0729 µM) | 1 (≈ 0.607 µM) | 0.5 (≈ 0.304 µM) | > 128 | 0.25 (≈ 0.152 µM) | – | – | – | – | – |
| CC(=O)N[C@@H]1[C@H](O[C@@H]2c3ccc(c(Cl)c3)Oc3cc4cc(c3O)Oc3ccc(cc3Cl)C[C@H]3NC(=O)[C@H](N)c5ccc(O)c(c5)Oc5cc(O)cc(c5)[C@H](NC3=O)C(=O)N[C@H]4C(=O)N[C@H]3C(=O)N[C@@H]2C(=O)N[C@H](C(=O)NCCN2CCOCC2)c2cc(O)cc(O[C@H]4O[C@H](CO)[C@@H](O)[C@@H](O)[C@@H]4O)c2-c2cc3ccc2O)O[C@@H](CO)[C@@H](O)[C@@H]1O | – | 1 (≈ 0.596 µM) | 1.6 | 0.06 (≈ 0.0358 µM) | 0.5 (≈ 0.298 µM) | 0.12 (≈ 0.0716 µM) | – | 0.25 (≈ 0.149 µM) | > 128 | – | – | – | – |
| N[C@H]1C(=O)N[C@@H]2Cc3ccc(c(Cl)c3)Oc3cc4cc(c3O)Oc3ccc(cc3Cl)[C@@H](O)[C@@H]3NC(=O)[C@H](NC(=O)[C@@H]4NC(=O)[C@@H](NC2=O)c2cc(O)cc(c2)Oc2cc1ccc2O)c1ccc(O)c(c1)-c1c(O)cc(O)cc1[C@@H](C(=O)O)NC3=O [TEICOPLANIN AGLYCON] | 30000 | 0.12 (≈ 0.1 µM) | 0.95 | 0.016 (≈ 0.0133 µM) | 0.12 (≈ 0.1 µM) | 0.12 (≈ 0.1 µM) | – | 0.06 (≈ 0.05 µM) | – | 64 (≈ 53.4 µM) | > 128 | 128 (≈ 107 µM) | 0.25 (≈ 0.209 µM) |
| CC(=O)N[C@@H]1[C@H](O[C@@H]2c3ccc(c(Cl)c3)Oc3cc4cc(c3O)Oc3ccc(cc3Cl)C[C@H]3NC(=O)[C@H](N)c5ccc(O)c(c5)Oc5cc(O)cc(c5)[C@H](NC3=O)C(=O)N[C@H]4C(=O)N[C@H]3C(=O)N[C@@H]2C(=O)N[C@H](C(=O)NCCCN(C)C)c2cc(O)cc(O[C@H]4O[C@H](CO)[C@@H](O)[C@@H](O)[C@@H]4O)c2-c2cc3ccc2O)O[C@@H](CO)[C@@H](O)[C@@H]1O | – | 1 (≈ 0.607 µM) | 0.81 | 0.12 (≈ 0.0728 µM) | 0.5 (≈ 0.303 µM) | 0.12 (≈ 0.0728 µM) | – | 0.5 (≈ 0.303 µM) | > 128 | – | – | – | – |
| NCCCNC(=O)[C@H]1NC(=O)[C@H]2NC(=O)[C@H](NC(=O)[C@@H]3NC(=O)[C@H]4NC(=O)[C@@H](Cc5ccc(c(Cl)c5)Oc5cc3cc(c5O)Oc3ccc(cc3Cl)[C@H]2O)NC(=O)[C@H](N)c2ccc(O)c(c2)Oc2cc(O)cc4c2)c2ccc(O)c(c2)-c2c(O)cc(O)cc21 | 26000 | 0.12 (≈ 0.0956 µM) | 1.25 | 0.06 (≈ 0.0478 µM) | 0.12 (≈ 0.0956 µM) | 0.06 (≈ 0.0478 µM) | – | 0.12 (≈ 0.0956 µM) | – | 4 (≈ 3.19 µM) | 32 (≈ 25.5 µM) | 32 (≈ 25.5 µM) | 0.12 (≈ 0.0956 µM) |
| CC(=O)N[C@@H]1[C@H](O[C@@H]2c3ccc(c(Cl)c3)Oc3cc4cc(c3O)Oc3ccc(cc3Cl)C[C@H]3NC(=O)[C@H](N)c5ccc(O)c(c5)Oc5cc(O)cc(c5)[C@H](NC3=O)C(=O)N[C@H]4C(=O)N[C@H]3C(=O)N[C@@H]2C(=O)N[C@H](C(=O)NCCN2CCCC2)c2cc(O)cc(O[C@H]4O[C@H](CO)[C@@H](O)[C@@H](O)[C@@H]4O)c2-c2cc3ccc2O)O[C@@H](CO)[C@@H](O)[C@@H]1O | – | 0.5 (≈ 0.301 µM) | 0.41 | 0.25 (≈ 0.151 µM) | 0.5 (≈ 0.301 µM) | 0.12 (≈ 0.0723 µM) | – | 0.25 (≈ 0.151 µM) | > 128 | – | – | – | – |
| N[C@H]1C(=O)N[C@@H]2Cc3ccc(c(Cl)c3)Oc3cc4cc(c3O)Oc3ccc(cc3Cl)[C@@H](O)[C@@H]3NC(=O)[C@H](NC(=O)[C@@H]4NC(=O)[C@@H](NC2=O)c2cc(O)cc(c2)Oc2cc1ccc2O)c1ccc(O)c(c1)-c1c(O)cc(O)cc1[C@@H](C(=O)NC(CCC(=O)O)C(=O)O)NC3=O (stereo partly specified) | 82000 | 0.5 (≈ 0.376 µM) | 5 | 0.12 (≈ 0.0904 µM) | 0.12 (≈ 0.0904 µM) | 0.12 (≈ 0.0904 µM) | – | 0.12 (≈ 0.0904 µM) | – | > 128 | > 128 | > 128 | – |
